Measurements reported in ChEMBL document CHEMBL3425497, “Discovery of (R)-1-(3-((2-chloro-4-(((2-hydroxy-2-(8-hydroxy-2-oxo-1,2-dihydroquinolin-5-yl)ethyl)amino)methyl)-5-methoxyphenyl)amino)-3-oxopropyl)piperidin-4-yl [1,1'-biphenyl]-2-ylcarbamate (TD-5959, GSK961081, batefenterol): first-in-class dual pharmacology multivalent muscarinic antagonist and …” (J Med Chem, 2015).
pEC50, pKi: −log10 of the molar value. Active and inactive are the calls of the source. The rule behind the calls is not given here.

Key:
[1] = target: Muscarinic acetylcholine receptor M3 (Homo sapiens, UniProt P20309); test: Displacement of [3H]NMS from human muscarinic M3 receptor expressing CHO-K1 cells incubated for 60 mins or 6 hrs by liquid scintillation counting; format: cell-based
[2] = target: Beta-2 adrenergic receptor (Homo sapiens, UniProt P07550); test: Agonist activity at human beta2 adrenergic receptor expressed in HEK293 cells assessed as cAMP accumulation using [125I]cAMP by scintillation counting; format: functional, cell-based
Cavia porcellus [3] = test: Bronchoprotection in male Duncan Hartley guinea pig bronchoconstriction einthoven model assessed as inhibition of methacholine-induced bronchoconstriction at 100 microg/ml, inhalation after 24 hrs by in vivo muscarinic acetylcholine receptor antagonist activity assay; format: functional; set-up: scale not given: the % may be the effect or the level left
Method in brief: (§1)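 Einthoven bronchoprotection in guinea pigs, read as % bronchoprotection 24 h after inhaled dosing. The TFA salt was used in the initial experiments. For one compound, the edisylate salt was compared with the TFA form. Group sizes were n = 3–8.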

Cavia porcellus [4] = test: Bronchoprotection in male Duncan Hartley guinea pig bronchoconstriction einthoven model assessed as inhibition of methacholine-induced bronchoconstriction at 100 microg/ml, inhalation after 24 hrs by in vivo beta2 adrenergic receptor agonist activity assay; format: functional; set-up: scale not given: the % may be the effect or the level left; method in brief: as §1
Cavia porcellus [5] = test: Bronchoprotection in male Duncan Hartley guinea pig bronchoconstriction einthoven model assessed as inhibition of methacholine-induced bronchoconstriction at 100 microg/ml, inhalation after 1.5 hrs by in vivo muscarinic acetylcholine receptor antagonist activity assay; format: functional; set-up: scale not given: the % may be the effect or the level left
Cavia porcellus [6] = test: Bronchoprotection in male Duncan Hartley guinea pig bronchoconstriction einthoven model assessed as inhibition of methacholine-induced bronchoconstriction at 100 microg/ml, inhalation after 1.5 hrs by in vivo beta2 adrenergic receptor agonist activity assay; format: functional; set-up: scale not given: the % may be the effect or the level left
Cavia porcellus [7] = species on record: Cavia porcellus; test: Antisialagogue activity in guinea pig assessed as inhibition of pilocarpine-induced sialagogue response at 100 ug/ml, inhalation after 1.5 hrs; format: functional
Method in brief: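 Guinea pigs were pretreated with test compound by inhalation. At 1.5 h post-dose they were challenged with pilocarpine. The sialagogue (salivation) response was recorded as % inhibition.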

Cavia porcellus [8] = test: Bronchoprotection in male Duncan Hartley guinea pig bronchoconstriction einthoven model assessed as inhibition of methacholine-induced bronchoconstriction at 10 microg/ml, inhalation after 24 hrs by in vivo muscarinic acetylcholine receptor antagonist activity assay; format: functional; set-up: scale not given: the % may be the effect or the level left
Method in brief: (§2)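 Guinea pig Einthoven bronchoprotection model after test compound dosing (TFA salt in initial experiments). % bronchoprotection was scored separately as MA, BA and combined MABA activity, at 1.5 h or 24 h postdose; n = 3–8 animals per group.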

Cavia porcellus [9] = test: Bronchoprotection in male Duncan Hartley guinea pig bronchoconstriction einthoven model assessed as inhibition of methacholine-induced bronchoconstriction at 10 microg/ml, inhalation after 24 hrs by in vivo beta2 adrenergic receptor agonist activity assay; format: functional, organism-based; method in brief: as §2
Cavia porcellus [10] = test: Bronchoprotection in male Duncan Hartley guinea pig bronchoconstriction einthoven model assessed as inhibition of methacholine-induced bronchoconstriction at 10 microg/ml, inhalation after 24 hrs by in vivo muscarinic antagonist and beta2 agonist activity assay; format: functional, organism-based; method in brief: as §2
Cavia porcellus [11] = test: Bronchoprotection in male Duncan Hartley guinea pig bronchoconstriction einthoven model assessed as inhibition of methacholine-induced bronchoconstriction at 10 microg/ml, inhalation after 1.5 hrs by in vivo muscarinic acetylcholine receptor antagonist activity assay; format: functional; set-up: scale not given: the % may be the effect or the level left; method in brief: as §2
Cavia porcellus [12] = test: Bronchoprotection in male Duncan Hartley guinea pig bronchoconstriction einthoven model assessed as inhibition of methacholine-induced bronchoconstriction at 10 microg/ml, inhalation after 1.5 hrs by in vivo beta2 adrenergic receptor agonist activity assay; format: functional, organism-based; method in brief: as §2
Cavia porcellus [13] = test: Bronchoprotection in male Duncan Hartley guinea pig bronchoconstriction einthoven model assessed as inhibition of methacholine-induced bronchoconstriction at 10 microg/ml, inhalation after 1.5 hrs by in vivo muscarinic antagonist and beta2 agonist activity assay; format: functional, organism-based; method in brief: as §2
Cavia porcellus [14] = species on record: Cavia porcellus; test: Antisialagogue activity in guinea pig assessed as inhibition of pilocarpine-induced sialagogue response at 10 ug/ml, inhalation after 1.5 hrs; format: functional
Cavia porcellus [15] = test: Bronchoprotection in male Duncan Hartley guinea pig bronchoconstriction einthoven model assessed as inhibition of methacholine-induced bronchoconstriction at 100 microg/ml, inhalation after 24 hrs by in vivo muscarinic antagonist and beta2 agonist activity assay; format: functional; set-up: scale not given: the % may be the effect or the level left; method in brief: as §1
Cavia porcellus [16] = test: Bronchoprotection in male Duncan Hartley guinea pig bronchoconstriction einthoven model assessed as inhibition of methacholine-induced bronchoconstriction at 100 microg/ml, inhalation after 1.5 hrs by in vivo muscarinic antagonist and beta2 agonist activity assay; format: functional

Chain of Muscarinic acetylcholine receptor M3 (P20309 whole entry): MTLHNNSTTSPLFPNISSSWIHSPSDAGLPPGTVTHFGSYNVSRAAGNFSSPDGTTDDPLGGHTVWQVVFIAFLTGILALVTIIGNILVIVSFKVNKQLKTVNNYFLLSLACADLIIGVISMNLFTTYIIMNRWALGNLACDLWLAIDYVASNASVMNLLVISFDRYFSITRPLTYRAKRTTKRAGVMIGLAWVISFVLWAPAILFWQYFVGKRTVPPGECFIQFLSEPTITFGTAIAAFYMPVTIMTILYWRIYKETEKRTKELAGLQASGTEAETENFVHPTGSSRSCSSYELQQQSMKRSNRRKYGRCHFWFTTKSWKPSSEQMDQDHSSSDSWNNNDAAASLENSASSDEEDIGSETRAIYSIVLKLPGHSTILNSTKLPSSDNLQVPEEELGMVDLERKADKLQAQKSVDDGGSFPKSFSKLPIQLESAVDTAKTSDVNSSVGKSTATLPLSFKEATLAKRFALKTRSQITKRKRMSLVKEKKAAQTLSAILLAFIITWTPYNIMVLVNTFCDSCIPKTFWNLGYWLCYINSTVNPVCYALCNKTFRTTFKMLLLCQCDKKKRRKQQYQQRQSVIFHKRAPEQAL
Chain of Beta-2 adrenergic receptor (P07550 whole entry): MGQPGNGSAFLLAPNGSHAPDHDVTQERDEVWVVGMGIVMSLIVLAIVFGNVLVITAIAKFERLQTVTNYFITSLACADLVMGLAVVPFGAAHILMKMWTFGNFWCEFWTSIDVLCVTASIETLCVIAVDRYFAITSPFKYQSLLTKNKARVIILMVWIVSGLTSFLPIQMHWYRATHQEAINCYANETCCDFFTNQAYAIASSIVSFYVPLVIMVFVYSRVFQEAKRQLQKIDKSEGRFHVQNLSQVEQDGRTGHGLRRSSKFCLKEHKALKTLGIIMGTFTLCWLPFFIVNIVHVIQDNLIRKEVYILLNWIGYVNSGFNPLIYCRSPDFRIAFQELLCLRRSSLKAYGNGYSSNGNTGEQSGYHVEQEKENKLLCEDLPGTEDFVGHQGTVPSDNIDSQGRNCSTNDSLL

Row | SMILES | pKi [1] | pEC50 [2] | Activity (Cavia porcellus [3]) | Activity (Cavia porcellus [4]) | also measured
1 | COc1cc(NC(=O)CCN2CCC(OC(=O)Nc3ccccc3-c3ccccc3)CC2)ccc1CNC[C@H](O)c1ccc(O)c2[nH]c(=O)ccc12 | 9.80 | 9.60 | 81% | 72% | Activity (Cavia porcellus [5]): 94%; Activity (Cavia porcellus [6]): 70%; inhibition (INH) (Cavia porcellus [7]): -3%
2 | COc1ccc(CCNC[C@H](O)c2ccc(O)c3[nH]c(=O)ccc23)cc1NC(=O)CCN1CCC(OC(=O)Nc2ccccc2-c2ccccc2)CC1 | 8.10 | 8.90 | – | – | –
3 | Cc1cc(C(=O)NCCN2CCC(OC(=O)Nc3ccccc3-c3ccccc3)CC2)c(C)cc1CNC[C@H](O)c1ccc(O)c2[nH]c(=O)ccc12 | 8.50 | 9.80 | – | – | –
4 | O=C(CCN1CCC(OC(=O)Nc2ccccc2-c2ccccc2)CC1)Nc1ccc(CNC[C@H](O)c2ccc(O)c3[nH]c(=O)ccc23)cc1Cl | 9.70 | 9.60 | – | 25% | –
5 | O=C(Nc1ccccc1-c1ccccc1)OC1CCN(CCCCCCCCCNC[C@H](O)c2ccc(O)c3[nH]c(=O)ccc23)CC1 | – | – | 72% | 10% | Activity (Cavia porcellus [5]): 94%; Activity (Cavia porcellus [6]): 63%
6 | O=C(Nc1ccccc1-c1ccccc1)OC1CCN(CCNC(=O)c2ccc(CNC[C@H](O)c3ccc(O)c4[nH]c(=O)ccc34)cc2)CC1 | 9.20 | 9.30 | 74% | 20% | –
7 | COc1cc(CNC[C@H](O)c2ccc(O)c3[nH]c(=O)ccc23)ccc1NC(=O)CCN1CCC(OC(=O)Nc2ccccc2-c2ccccc2)CC1 | 8.80 | 9.30 | 22% | 33% | –
8 | C[N+]1(C)[C@@H]2C[C@@H](OC(=O)C(O)(c3cccs3)c3cccs3)C[C@H]1[C@@H]1O[C@@H]12 [TIOTROPIUM] | – | – | – | – | Activity (Cavia porcellus [8]): 75%; Activity (Cavia porcellus [9]): inactive; Activity (Cavia porcellus [10]): inactive; Activity (Cavia porcellus [11]): 90%; Activity (Cavia porcellus [12]): inactive; Activity (Cavia porcellus [13]): inactive; inhibition (INH) (Cavia porcellus [14]): 99%
9 | COc1cc(NC(=O)CCN2CCC(OC(=O)Nc3ccccc3-c3ccccc3)CC2)c(C)cc1CNC[C@H](O)c1ccc(O)c2[nH]c(=O)ccc12 | 9.50 | 9.50 | – | – | –
10 | Cc1cc(CNC[C@H](O)c2ccc(O)c3[nH]c(=O)ccc23)ccc1N(C)C(=O)CCN1CCC(OC(=O)Nc2ccccc2-c2ccccc2)CC1 | 9.70 | 8.40 | – | – | –
11 | O=C(CCN1CCC(OC(=O)Nc2ccccc2-c2ccccc2)CC1)Nc1ccc(CNC[C@H](O)c2ccc(O)c3[nH]c(=O)ccc23)cc1 | 10.10 | 9.60 | 98% | -2% | Activity (Cavia porcellus [6]): 47%; inhibition (INH) (Cavia porcellus [7]): 82%
12 | COc1cc(N(C)C(=O)CCN2CCC(OC(=O)Nc3ccccc3-c3ccccc3)CC2)c(Cl)cc1CNC[C@H](O)c1ccc(O)c2[nH]c(=O)ccc12 | 9.50 | 9.10 | – | – | –
13 | COc1cc(N(C)C(=O)CCN2CCC(OC(=O)Nc3ccccc3-c3ccccc3)CC2)ccc1CNC[C@H](O)c1ccc(O)c2[nH]c(=O)ccc12 | 9.20 | 7.30 | – | – | –
14 | O=C(CCN1CCC(OC(=O)Nc2ccccc2-c2ccccc2)CC1)Nc1ccc(CNC[C@H](O)c2ccc(O)c3[nH]c(=O)ccc23)c(Cl)c1 | 9.70 | 9.30 | – | – | –
15 | O=C(CCN1CCC(OC(=O)Nc2ccccc2-c2ccccc2)CC1)NCCCCCNC[C@H](O)c1ccc(O)c2[nH]c(=O)ccc12 | 10.00 | 9.90 | – | – | –
16 | Cc1cc(CNC[C@H](O)c2ccc(O)c3[nH]c(=O)ccc23)ccc1NC(=O)CCN1CCC(OC(=O)Nc2ccccc2-c2ccccc2)CC1 | 10.30 | 9.70 | 92% | 20% | Activity (Cavia porcellus [15]): 96%
17 | COc1c(CNC[C@H](O)c2ccc(O)c3[nH]c(=O)ccc23)ccc(NC(=O)CCN2CCC(OC(=O)Nc3ccccc3-c3ccccc3)CC2)c1C | 9.30 | 9.60 | – | – | –
18 | COc1c(CNC[C@H](O)c2ccc(O)c3[nH]c(=O)ccc23)ccc(NC(=O)CCN2CCC(OC(=O)Nc3ccccc3-c3ccccc3)CC2)c1Cl | 9.20 | 9.40 | – | – | –
19 | COc1ccc(NC(=O)CCN2CCC(OC(=O)Nc3ccccc3-c3ccccc3)CC2)cc1CCNC[C@H](O)c1ccc(O)c2[nH]c(=O)ccc12 | 8.70 | 9.10 | – | – | –
20 | Cc1cc(NC(=O)CCN2CCC(OC(=O)Nc3ccccc3-c3ccccc3)CC2)ccc1CNC[C@H](O)c1ccc(O)c2[nH]c(=O)ccc12 | 8.90 | 9.70 | – | – | –
21 | CN(CCN1CCC(OC(=O)Nc2ccccc2-c2ccccc2)CC1)C(=O)c1ccc(CNC[C@H](O)c2ccc(O)c3[nH]c(=O)ccc23)cc1 | 9.10 | 9.60 | – | – | –
22 | NC(=O)C(c1ccccc1)(c1ccccc1)[C@@H]1CCN(CCc2ccc3c(c2)CCO3)C1 [DARIFENACIN] | – | – | 72% | 43% | Activity (Cavia porcellus [15]): inactive; Activity (Cavia porcellus [5]): inactive; Activity (Cavia porcellus [6]): 74%; Activity (Cavia porcellus [16]): inactive
23 | O=C(CCN1CCC(OC(=O)Nc2ccccc2-c2ccccc2)CC1)Nc1cccc(CCNC[C@H](O)c2ccc(O)c3[nH]c(=O)ccc23)c1 | 9.00 | 10.00 | 51% | 46% | Activity (Cavia porcellus [15]): 72%; Activity (Cavia porcellus [5]): 77%; Activity (Cavia porcellus [6]): 80%; Activity (Cavia porcellus [16]): 93%; inhibition (INH) (Cavia porcellus [7]): 23%
24 | COc1cc(C(=O)NCCN2CCC(OC(=O)Nc3ccccc3-c3ccccc3)CC2)ccc1CNC[C@H](O)c1ccc(O)c2[nH]c(=O)ccc12 | 8.20 | 8.80 | – | – | –
25 | O=C(CCN1CCC(OC(=O)Nc2ccccc2-c2ccccc2)CC1)N[C@H]1CC[C@H](CNC[C@H](O)c2ccc(O)c3[nH]c(=O)ccc23)CC1 | 9.50 | 9.80 | – | – | –
